This note sets out measurements from ChEMBL document CHEMBL4706496, “Discovery of novel aminopiperidinyl amide CXCR4 modulators through virtual screening and rational drug design” (Eur J Med Chem, 2020).

The source made the active and inactive calls.

The target of series [1] is C-X-C chemokine receptor type 4 (Homo sapiens) (UniProt P61073). Kind of series: Binding affinity to human CXCR4 in human MDA-MB-231 cells assessed as inhibition of CXCR4-targeted conjugate formation preincubated with compound followed by biotinylated-TN14003 addition and measured after 45 mins by competition based microscopic analysis. Type of series: cell-based. In outline: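 MDA-MB-231 cells in chamber slides preincubated with compound at 1, 10, 100 and 1000 nM. Then fixed in 4% formaldehyde, incubated with 50 nM biotinylated TN14003, and stained with streptavidin–rhodamine. Fluorescence imaged by microscopy and quantified. EC defined as the concentration blocking >50% of probe signal; IC50 obtained by curve fitting.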

A further series deals with MDA-MB-231. Kind of series: Antiinvasive activity against human MDA-MB-231 cells assessed as inhibition of cell migration at 100 nM incubated for 22 hrs by H and E staining based matrigel invasion assay. Type of series: functional. A digest of the protocol: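 MDA-MB-231 cells (DMEM, 10% FBS, penicillin/streptomycin) seeded on Matrigel in upper chamber with compound at 100 nM; 200 ng/mL CXCL12 in lower chamber as chemoattractant. Invaded cells at the Matrigel bottom fixed in methanol, H&E stained and counted to give percentage invasion.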

The nature of series [2]: Stability in athymic nude-Foxn1 mouse serum measured upto 120 mins by HPLC method. Type of series: ADME, cell-free. The conditions noted are these: 2 h. In outline:
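Blood from female athymic nude mice (7 weeks) taken from orbital venous sinus and spun at 13,000 rpm, 6 min, 4 °C. Supernatant mixed 4:1 with 10 mM aqueous compound solution (stock) and held at 36.6 °C. Samples at 0, 5, 15, 30, 60, 120 min passed through 10 kDa filter. Filtrate run on C18 HPLC, acetonitrile/water (0.1% TEA) 3:7, detection at 310 nm. Half-life from one-phase decay fit.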

In series [3] the test system is Mus musculus. Kind of series: Antiinflammatory activity in carrageenan-induced JAZ 007850 J:NU mouse model assessed as reduction in infiltration of CXCR-4 expressing cells at 10 mg/kg, ip qd measured after 74 hrs by immunohistochemistry assay. The class given is functional, organism-based. In outline:
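Carrageenan paw edema tissue (male nude mice, 10 mg/kg i.p. daily, harvested 74 h) formalin-fixed, paraffin-embedded, deparaffinized. Antigen retrieval by microwaving in 10 mM sodium citrate pH 6.0. Blocked with hydrogen peroxide, avidin/biotin and horse serum. Anti-CXCR4 antibody at 1:500 overnight at 4 °C, then biotinylated secondary and avidin-biotin complex. Developed with diaminobenzidine, hematoxylin counterstain; H&E sections also examined.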

For series [4], the system named is Mus musculus. Put plainly: Antiinflammatory activity in JAZ 007850 J:NU mouse assessed as decrease in carrageenan-induced paw edema treated at 10 mg/kg, ip qd starting 30 min after carrageenan challenge measured after 74 hrs. In general terms: In the carrageenan paw model, swelling and tenderness develop within hours.

Sequence of C-X-C chemokine receptor type 4 (Homo sapiens) (P61073 whole entry): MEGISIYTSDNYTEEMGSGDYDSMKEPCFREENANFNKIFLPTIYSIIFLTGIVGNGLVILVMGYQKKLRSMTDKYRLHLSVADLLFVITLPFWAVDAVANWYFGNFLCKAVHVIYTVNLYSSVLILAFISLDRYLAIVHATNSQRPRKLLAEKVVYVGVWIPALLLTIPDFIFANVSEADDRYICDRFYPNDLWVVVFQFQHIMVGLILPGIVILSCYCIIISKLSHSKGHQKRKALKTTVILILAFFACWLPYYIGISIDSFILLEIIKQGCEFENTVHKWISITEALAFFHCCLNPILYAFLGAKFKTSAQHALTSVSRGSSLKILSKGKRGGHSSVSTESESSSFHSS

By inhibition is commonly meant how much of the control response was suppressed. In the case of `O=C(CN1CCC(n2nnc(-c3cccs3)n2)CC1)Nc1ccc(Cn2cncn2)cc1`, the EC in series [1] came out at 100 nM. Moreover, in the series on MDA-MB-231, the inhibition at 0.1 µM turned out to be 40.9%.
`NC(=O)C1CCN(Cc2ccc(NC(=O)CCc3c[nH]c4ccccc34)cc2)CC1`: the EC in series [1] was 1000 nM. The inhibition entry in the series on MDA-MB-231 is “inactive”.
For `C[C@H](C(=O)N[C@@H]1CCN(Cc2ccccc2)C1)N1CCC(C(=O)Nc2cc(O)ccc2Cl)CC1`, in that order: above 1000 nM and “inactive”.
`C[C@@H](NC(=O)[C@@H](N)c1ccccc1)C(=O)N1CCN(C(=O)CCn2ccc3ccncc32)CC1`: in series [1], the EC came out at 100 nM. Further, the inhibition at 0.1 µM with MDA-MB-231 was 15.7%.
For `O=C(Nc1ccc2c(c1)OCO2)C1CCN(C(=O)NC2CCN(Cc3ccccc3)CC2)CC1`, in that order: 10 nM and 9.3%.
The matching figures for `N[C@@H](C(=O)NC1CCN(C(=O)CCn2ccc3ccncc32)CC1)c1ccccc1`: 100 nM and 68.6%.
In the case of `O=C(NCCc1c[nH]c2ccccc12)C1CCN(C(=O)Cc2nnc(O)c3ccccc23)CC1`, the EC in series [1] turned out to be 1000 nM. Further, in the series with MDA-MB-231, the inhibition result was “inactive”.
In the case of `N=C(N)NCCC[C@H](N)C(=O)NC1CCN(C(=O)CCn2ccc3ccncc32)CC1`, the EC in series [1] amounted to 1 nM. For the same compound, the inhibition at 0.1 µM with MDA-MB-231 was determined as 78.5%. The compound further registered a t1/2 in series [2] of 1.28 h. For the same compound, the inhibition result with Mus musculus [3] and with Mus musculus [4] was “Active” throughout.
